The source of these data is ChEMBL document CHEMBL1800019, “Highly potent activity of (1R,2R,6S)-3-methyl-6-(prop-1-en-2-yl)cyclohex-3-ene-1,2-diol in animal models of Parkinson's disease” (2011).

Assay [1] has as its system Mus musculus. The assay is described as follows: Antiparkinsonian effect against MPTP-induced hypokinesia in C57/BL6 mouse assessed as number of holes explored at 20 mg/kg, po administered 15 mins after 30 mg/kg, ip MPTP challenge measured after 1.5 hrs of compound administration for 2 mins (reference value: 15.6 +/- 3.3 holes explored). It counts as functional, C57Bl/6. In outline:
(§1)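 Male C57BL/6 mice (25–30 g) were given MPTP 0.17 mmol/kg (30 mg/kg) ip and, 15 min later, test agent 0.12 mmol/kg (20 mg/kg) po. Controls received saline. An open-field test (Tru Scan) was run 1.5 h after MPTP for 2 min, recording acts, locomotion time, distance, speed, upright postures and explored holes.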

Assay [2] concerns Mus musculus. The assay is described as follows: Antiparkinsonian effect against MPTP-induced hypokinesia in C57/BL6 mouse assessed as movement speed at 20 mg/kg, po administered 15 mins after 30 mg/kg, ip MPTP challenge measured after 1.5 hrs of compound administration for 2 mins (reference value: 2.3 +/- 0.2 cm/s). It counts as functional, C57Bl/6. In outline: as §1
In assay [3] the test system is Mus musculus. In words: Antiparkinsonian effect against MPTP-induced hypokinesia in C57/BL6 mouse assessed as number of locomotory acts at 20 mg/kg, po administered 15 mins after 30 mg/kg, ip MPTP challenge measured after 1.5 hrs of compound administration for 2 mins (reference value: 84.1 +/- 1.9 locomotor acts). It counts as functional, C57Bl/6. In outline:
as §1

Assay [4] deals with Mus musculus. The assay is described as follows: Antiparkinsonian effect against MPTP-induced hypokinesia in C57/BL6 mouse assessed as movement distance at 20 mg/kg, po administered 15 mins after 30 mg/kg, ip MPTP challenge […] for 2 mins (reference value: 276.8 +/- 27.8 cm). It counts as functional, C57Bl/6.
For assay [5], the system named is Mus musculus. In words: Antiparkinsonian effect against MPTP-induced hypokinesia in C57/BL6 mouse assessed as time of locomotory activity at 20 mg/kg, po administered 15 mins after 30 mg/kg, ip MPTP challenge measured after 1.5 hrs of compound administration for 2 mins (reference value: 58.3 +/- 3.9 sec). It counts as functional, C57Bl/6. Put shortly:
as §1

The test system of assay [6] is Mus musculus. In words: Antiparkinsonian effect against MPTP-induced hypokinesia in C57/BL6 mouse assessed as number of upright postures at 20 mg/kg, po administered 15 mins after 30 mg/kg, ip MPTP challenge measured after 1.5 hrs of compound administration for 2 mins (reference value: 6.5 +/- 1.3 upright postures). It counts as functional, C57Bl/6. In outline:
as §1

For assay [7], the system named is Rattus norvegicus. The assay is described as follows: Antiparkinsonian effect against MPTP-induced hypokinesia in Wistar rat assessed as number of holes explored at 10 mg/kg, po administered 30 days post 20 mg/kg, ip MPTP challenge measured on 30th day 2 hrs post compound administration for 2 mins (reference value: 4.6 +/- 0.9 holes explored). It counts as functional.

The subject of assay [8] is Rattus norvegicus. The assay is described as follows: Antiparkinsonian effect against MPTP-induced hypokinesia in Wistar rat assessed as time of locomotory activity at 10 mg/kg, po administered 30 days post 20 mg/kg, ip MPTP challenge measured on 30th day 2 hrs post compound administration for 2 mins (reference value: 69.7 +/- 2.1s). It counts as functional.
In assay [9] the test system is Rattus norvegicus. In words: Antiparkinsonian effect against MPTP-induced hypokinesia in Wistar rat assessed as number of upright postures at 10 mg/kg, po administered 30 days post 20 mg/kg, ip MPTP challenge measured on 30th day 2 hrs post compound administration for 2 mins (reference value: 14.6 +/- 1.8 upright postures). It counts as functional.
The subject of assay [10] is Rattus norvegicus. In words: Antiparkinsonian effect against MPTP-induced hypokinesia in Wistar rat assessed as movement distance at 10 mg/kg, po administered 30 days post 20 mg/kg, ip MPTP challenge measured on 30th day 2 hrs post compound administration for 2 mins (reference value: 367 +/- 21.2 cm). It counts as functional.
Assay [11] relates to Rattus norvegicus. The assay is described as follows: Antiparkinsonian effect against MPTP-induced hypokinesia in Wistar rat assessed as number of locomotory acts at 10 mg/kg, po administered 30 days post 40 mg/kg, ip MPTP challenge measured on 30th day 2 hrs post compound administration for 2 mins (reference value: 80.3 +/- 2.5 locomotor acts).
The subject of assay [12] is Rattus norvegicus. In words: Antiparkinsonian effect against MPTP-induced hypokinesia in Wistar rat assessed as movement distance at 20 mg/kg, po administered 30 days post ip MPTP challenge measured on 30th day 2 hrs post compound administration for 2 mins (reference value: 367 +/- 21.2 cm).
Assay [13] deals with Rattus norvegicus. The assay is described as follows: Antiparkinsonian effect against MPTP-induced hypokinesia in Wistar rat assessed as movement speed at 20 mg/kg, po administered 30 days post ip MPTP challenge measured on 30th day 2 hrs post compound administration for 2 mins (reference value: 3.0 +/- 0.2 cm/s).
Assay [14] concerns Rattus norvegicus. In words: Antiparkinsonian effect against MPTP-induced hypokinesia in Wistar rat assessed as number of locomotory acts at 20 mg/kg, po administered 30 days post 20 mg/kg, ip MPTP challenge measured on 30th day 2 hrs post compound administration for 2 mins (reference value: 80.3 +/- 2.5 locomotor acts). It counts as functional.
Assay [15] concerns Mus musculus. In words: Antiparkinsonian effect against MPTP-induced hypokinesia in C57/BL6 mouse assessed as movement distance at 20 mg/kg, po administered 24 hrs after 4 X 20 mg/kg, ip MPTP challenge measured after 2 hrs of compound administration for 2 mins (reference value: 556.7 +/- 19.6 cm). It counts as functional, C57Bl/6.
Assay [16] has as its system Mus musculus. The assay is described as follows: Antiparkinsonian effect against MPTP-induced hypokinesia in C57/BL6 mouse assessed as number of upright postures at 20 mg/kg, po administered 24 hrs after 4 X 20 mg/kg, ip MPTP challenge measured after 2 hrs of compound administration for 2 mins (reference value: 24.9 +/- 3.3 upright postures). It counts as functional, C57Bl/6.

For assay [17], the system named is Rattus norvegicus. The assay is described as follows: Antiparkinsonian effect against MPTP-induced hypokinesia in Wistar rat assessed as number of upright postures at 20 mg/kg, po administered 30 days post 40 mg/kg, ip MPTP challenge measured on 30th day 2 hrs post compound administration for 2 mins (reference value: 14.6 +/- 1.8 upright postures).
Assay [18] has as its system Mus musculus. In words: Antiparkinsonian effect against MPTP-induced hypokinesia in C57/BL6 mouse assessed as movement speed at 20 mg/kg, po administered 24 hrs after 4 X 20 mg/kg, ip MPTP challenge measured after 2 hrs of compound administration for 2 mins (reference value: 4.6 +/- 0.2 cm/s). It counts as functional, C57Bl/6.
Assay [19] concerns Rattus norvegicus. In words: Antiparkinsonian effect against MPTP-induced hypokinesia in Wistar rat assessed as time of locomotory activity at 20 mg/kg, po administered 30 days post 40 mg/kg, ip MPTP challenge measured on 30th day 2 hrs post compound administration for 2 mins (reference value: 69.7 +/- 2.1 sec).
The subject of assay [20] is Mus musculus. In words: Antiparkinsonian effect against MPTP-induced hypokinesia in C57/BL6 mouse assessed as number of locomotory acts at 20 mg/kg, po administered 24 hrs after 4 X 20 mg/kg, ip MPTP challenge measured after 2 hrs of compound administration for 2 mins (reference value: 73.3 +/- 2.3 locomotor acts). It counts as functional, C57Bl/6.
In assay [21] the test system is Mus musculus. In words: Antiparkinsonian effect against MPTP-induced hypokinesia in C57/BL6 mouse assessed as time of locomotory activity at 20 mg/kg, po administered 24 hrs after 4 X 20 mg/kg, ip MPTP challenge measured after 2 hrs of compound administration for 2 mins (reference value: 90.0 +/- 1.4 sec). It counts as functional, C57Bl/6.
For assay [22], the system named is Rattus norvegicus. The assay is described as follows: Inhibition of haloperidol-induced catalepsy in Wistar rat at 20 mg/kg, po administered 10 mins before haloperidol challenge measured for 30 to 240 mins. It counts as functional, organism-based. Details: dose 20 mg/kg. Put shortly:
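Male Wistar rats (six per group) were dosed po with 0.12 mmol/kg (20 mg/kg), and 10 min later received haloperidol 4.0 μmol/kg (1.5 mg/kg) ip in saline. Controls received haloperidol only. Immobility time on parallel bars was recorded at 30, 60, 120, 180 and 240 min at rt. Total catalepsy duration and % cataleptic animals were scored.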

Assay [23] deals with Mus musculus. In words: Antiparkinsonian effect against MPTP-induced hypokinesia in C57/BL6 mouse assessed as number of holes explored at 20 mg/kg, po administered 24 hrs after 4 X 20 mg/kg, ip MPTP challenge measured after 2 hrs of compound administration for 2 mins (reference value: 4.1 +/- 1.1 holes explored). It counts as functional, C57Bl/6.
Assay [24] deals with Rattus norvegicus. The assay is described as follows: Antiparkinsonian effect against MPTP-induced hypokinesia in Wistar rat assessed as number of holes explored at 20 mg/kg, po administered 30 days post ip MPTP challenge measured on 30th day 2 hrs post compound administration for 2 mins (reference value: 4.6 +/- 0.9 holes explored).

Calls of active or inactive are those of the source. The rule behind the calls is not given here.

Turning to `C=C(C)[C@H]1CC=C(C)[C@H](O)[C@H]1O`, the Activity in the assay with Mus musculus [1] was 4.4; in the assay with Mus musculus [2], 1.1 cm/s; with Mus musculus [3], 57.9; with Mus musculus [6], 2.5. Moreover, the Movement distance in the assay on Mus musculus [4] turned out to be 147.8 cm. Besides, the Time in the assay on Mus musculus [5] amounted to 34.9 s.
Turning to `C=C(C)[C@H]1CC=C(C)[C@@H](O)[C@H]1O`, the Activity turned out to be 8.1 with Mus musculus [1], 2.1 cm/s in the assay with Mus musculus [2], 82.4 in the assay on Mus musculus [3] and 7.9 in the assay with Mus musculus [6]. For the same compound, the Movement distance in the assay with Mus musculus [4] was 257.7 cm. Moreover, the Time in the assay on Mus musculus [5] is listed as 56.6 s.
`N[C@@H](Cc1ccc(O)c(O)c1)C(=O)O` [LEVODOPA]: the Activity came to 4.6 with Rattus norvegicus [7], 9.6 in the assay on Rattus norvegicus [9], 316.8 cm in the assay on Rattus norvegicus [10] and 86 with Rattus norvegicus [11]. Also, the Time in the assay with Rattus norvegicus [8] came to 65.1 s.
`C=C(C)[C@@H]1CC=C(C)[C@H](O)[C@H]1O`: the Activity in the assay on Mus musculus [1] turned out to be 8.1; in the assay on Mus musculus [2] it was 2.1 cm/s; in the assay with Mus musculus [3], 77.4; in the assay with Mus musculus [6], 10.3. In addition, the Movement distance in the assay with Mus musculus [4] is recorded as 253.3 cm. The Time in the assay with Mus musculus [5] came out at 55.7 s.
Consider `C=C(C)[C@@H]1CC=C(C)[C@@H](O)[C@H]1O`, for which the Activity with Mus musculus [1] stood at 3.5; in the assay on Mus musculus [2] it was 1.7 cm/s; in the assay with Mus musculus [3], 64.9; with Mus musculus [6] it was 4. Besides, the Movement distance with Mus musculus [4] is on record as 212.4 cm. Moreover, the Time in the assay with Mus musculus [5] came to 45.5 s.
As to `C=C(C)[C@H]1CC=C(C)[C@@H](O)[C@@H]1O`, the Activity is listed as 3.9 with Mus musculus [1], 1.3 cm/s in the assay with Mus musculus [2], 65.5 in the assay with Mus musculus [3] and 4.7 with Mus musculus [6]. For the same compound, the Movement distance with Mus musculus [4] was 158.8 cm. The Time with Mus musculus [5] came out at 46.9 s.
Take `C=C(C)[C@@H]1CC=C(C)[C@H](O)[C@@H]1O`: the Activity in the assay on Mus musculus [1] is 0.9; in the assay on Mus musculus [2] it was 0.4 cm/s; with Mus musculus [3] it was 28.5; in the assay with Mus musculus [6] it was 1.7. Besides, the Movement distance in the assay on Mus musculus [4] is 55.9 cm. For the same compound, the Time in the assay with Mus musculus [5] is reported as 15 s.
In the case of `C=C(C)[C@@H]1CC=C(C)[C@@H](O)[C@@H]1O`, the Activity in the assay on Mus musculus [1] is recorded as 13.1; with Rattus norvegicus [12], 305.6 cm; in the assay with Mus musculus [2], 2.7 cm/s; with Rattus norvegicus [13] it was 2.5 cm/s; with Rattus norvegicus [14], 81.9; in the assay on Mus musculus [15], 439.6 cm. The Activity was determined as 78.6 with Mus musculus [3]; 14.8 with Mus musculus [16]; 10.7 in the assay with Rattus norvegicus [17]; 3.6 cm/s in the assay with Mus musculus [18]; 80.5 with Mus musculus [20]; 3.2 with Mus musculus [6]. The Activity with Mus musculus [23] stood at 6.5; in the assay with Rattus norvegicus [24], 4.3. Besides, the Movement distance in the assay on Mus musculus [4] stood at 332.6 cm. The Time in the assay with Mus musculus [5] is on record as 64 s; in the assay with Rattus norvegicus [19], 62.6 s; in the assay on Mus musculus [21] it was 74.8 s. The inhibition result with Rattus norvegicus [22] is “Active”.
In the case of `C=C(C)[C@H]1CC=C(C)[C@H](O)[C@@H]1O`, the Activity in the assay on Mus musculus [1] was determined as 14.4; in the assay on Mus musculus [2], 1.2 cm/s; in the assay with Mus musculus [3] it was 80.2; in the assay with Mus musculus [6], 3.1. In addition, the Movement distance with Mus musculus [4] is listed as 245.9 cm. Further, the Time in the assay with Mus musculus [5] turned out to be 55.6 s.
